zVAD death inh: L929 zVAD cell death inhibition; AID 1377; 0.38% of 220,000 active; viability rescue, % at 10 µM; L929 zVAD necroptosis rescue, ATP luminescence, 24 h; with zVAD 60 µM;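 active means activation, scaled between plate controls, above about 75%, limit read from the data; inactive means activation under that limit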;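 further: 0% = zVAD with DMSO and 100% = DMSO alone without zVAD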
RBBP9 inh: blocks human serine hydrolase RBBP9. AID 1515. 0.2% of 220,000 active. O75884. recombinant RBBP9, FP-Rh probe fluorescence polarization. inhibition, % at 7.94 µM;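 active means inhibition above the campaign mean of all tested compounds plus 3 SD, cut at about 14% in these data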;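 further: plate controls were DMSO wells with RBBP9 for no effect and wells lacking RBBP9 protein for full effect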
Target sequence (O75884 whole entry, looked up): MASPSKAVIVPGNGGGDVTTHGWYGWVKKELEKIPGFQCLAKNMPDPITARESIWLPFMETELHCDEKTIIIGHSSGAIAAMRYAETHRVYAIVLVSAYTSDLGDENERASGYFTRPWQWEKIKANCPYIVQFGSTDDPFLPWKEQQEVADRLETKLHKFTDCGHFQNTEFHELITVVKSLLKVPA
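Material: RBBP9 protein. Amount: RBBP9 at 2.5 µM in dispensed solution, before mixing. Schedule: 30 min then 45 min, 25 °C. Medium: Tris buffer pH 8.0, NaCl, Pluronic. Measured by: fluorescence polarization. Measure: percent inhibition from mP, scaled between DMSO and no-protein wells. Replication: one well per compound.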
Calpain2 inh: inhibitors of pig calpain II. 0.37% of 220,000 active. inhibition, % at 16 µM. purified calpain II, fluorogenic peptide substrate, 30 min;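 active means inhibition above about 50%, limit read from the data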
TNF necrop inh: inhibitors of TNF-alpha induced necroptosis in Jurkat FADD-/- cells | activation (protection from cell death), % at 10 µM | 0.068% of 220,000 active | Jurkat FADD-/- TNF necroptosis rescue, ATP luminescence, 24 h; 0 = TNF only, 100 = no-TNF cells;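 active means activation, meaning protection from cell death, of at least 50% relative to plate controls; inactive means activation below 50%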;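 further: necroptosis triggered by 40 ng/mL TNF-alpha added together with compound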
Pf gamet viab: inhibitors of late stage P. falciparum gametocyte viability; P. falciparum stage V gametocytes, ATP luminescence, 24 h; 0.065% of 150,000 active; inhibition, % at 10.9 µM;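 active means inhibition above the mean plus 3 SD of compounds within the control limits, set per campaign, cut at about 38% in these data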;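 further: 0% = DMSO wells and 100% = medium only without gametocytes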
Wee1 stabilizer: blocks degradation of human Wee1 kinase; 1.2% of 220,000 active; reporter increase, % at 5 µM; HeLa Luc-Wee1K328M stability, luciferase luminescence; 100% = proteasome inhibitor MG132 effect; AID 1321; P30291;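 active means activation above the mean of all tested compounds plus 3 SD, set per screening run, cut at about 8.8% in these data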;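 further: cells exposed to compound for 20 h before luminescence read; 0% = DMSO alone and 100% = MG132 at 30 µM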
Active calls of the source: *; i = inactive; . = no result shown. Most compounds without a hit are left out; they make up all but 2.1% or so of the library.

SMILES	zVAD death inh	RBBP9 inh	Calpain2 inh	TNF necrop inh	Pf gamet viab	Wee1 stabilizer
CSc1ccc(Cc2ccc(Cl)cc2Cl)nn1	8	-4	2	62*	-4	-1
CC(C)COc1ccc(CSCCNC(=S)Nc2ccccc2)cc1	-1	-13	65*	-13	-6	7
O=S(=O)(Cc1ccccc1Cl)NCCOc1ccccc1	1	4	1	1	-28	9.0*
COc1cc(/C=C2\CC/C(=C\c3cc(OC)c(OC)c(OC)c3)C2=O)cc(OC)c1OC	1	8	1	-2	-17	4
CC(C)(C)c1ccc(COC(=O)Nc2ccc(F)cc2)cc1	2	4	-2	4	3	0
COc1ccc(/C=C/C(=O)c2ccccc2)c(OC)c1	-1	-1	6	1	.	7
CC(C)CC(NC(=O)OC(C)(C)C)c1cn([C@@H](CCCCNC(=O)OC(C)(C)C)C(=O)N2CCN(C(=O)OC(C)(C)C)CC2)nn1 (stereo partly drawn)	1	-5	-7	1	.	10*
Cc1nn(-c2ccc(F)cc2)c2sc(C(=O)N3CCCCCC3)cc12	0	-5	50*	-1	.	-1
O=C(Nc1ccc(Cl)cc1)N1CCc2ccccc2C1	0	-10	35	4	.	9.7*
O=C(OCc1nnc(-c2ccccc2)o1)C12CC3CC(CC(Br)(C3)C1)C2	0	-13	47	-1	19	9.6*
COc1cc(/C=C2/CCC/C(=C\c3cc(O)c(OC)c(Cl)c3)C2=O)cc(Cl)c1O	11	-7	-58	-20	.	2
CN(c1ccccc1)P(=O)(N(C)c1ccccc1)N(C)c1ccccc1	0	0	0	-2	-15	-1
CC(=O)C1=C(O)C(=O)N(c2ccc(C)cc2)C1c1ccc([N+](=O)[O-])cc1 (stereo not drawn)	1	3	-7	-2	4	9
CN(C)S(=O)(=O)c1cc(NC(=O)COC(=O)Cc2cccc3ccccc23)ccc1Cl	1	-16	6	-2	-16	-2
O=C(Nc1ccc(Cl)c(Cl)c1)c1ccc(Cn2cc(Cl)cn2)cc1	2	-27	53*	1	-14	2
CCOC(=O)c1ccc(NC(=O)Nc2ncccc2C)cc1	67	0	51*	-1	25	0
O=C(/C=C/c1ccc(F)cc1)Nc1nc2ccccc2[nH]1	2	0	1	1	.	10*
Cn1c(=O)cc2c3c(c(N4CCCCC4)ccc31)C(=O)c1ccccc1-2	0	10	-6	-12	-8	0
O=C(OCc1nnc(-c2ccccc2)o1)c1ccccc1	4	1	10	1	13	-3
CC(C)C[C@H](NC(=O)CCCn1nnc2ccccc2c1=O)C(=O)O	0	-7	-14	1	-6	0
CC1(OC(=O)CCc2ccccc2)C(=O)C=C2C=C(c3ccc(C#N)cc3)N(C3CCCC3)C=C2C1=O (stereo not drawn)	-1	.	-92	-1	6	.
CC1CCC/C(=C\Nc2ccc(O)cc2)C1=O (stereo not drawn)	1	14*	-13	-8	10	0
CC(C)CN(CC(C)C)C(=O)COc1ccccc1C(N)=O	1	-9	-13	0	-17	9.9*
O=C(O)CCNC(=O)CCCn1nnc2ccccc2c1=O	0	-1	20	2	-34	9.5*
COc1cccc(NC(=O)c2ccc(C(=O)c3ccccc3)o2)c1	7	-9	-1	-1	-16	2
SMILES	zVAD death inh	RBBP9 inh	Calpain2 inh	TNF necrop inh	Pf gamet viab	Wee1 stabilizer
COc1ccc(/C=C/C(=O)c2ccc3c(c2)OCO3)c(OC)c1	0	-7	-6	-3	7	29*
C=C(C)CNC(=S)N/N=C/c1ccc(NC(C)=O)cc1	5	-4	62*	0	-9	2
CCCC(=O)N1CCN(c2ccc(NC(=S)NC(=O)CC)cc2)CC1	-1	1	-11	-2	.	-3
CN1CCN(c2ccc(C(CC(N)=O)NC(=O)Cc3cccc4ccccc34)cc2[N+](=O)[O-])CC1 (stereo not drawn)	.	.	.	.	-14	.
Cc1cccnc1Oc1ncccc1N	.	.	.	.	-15	.
CCOc1ccc(C(=O)Nc2ccc(NC(=O)c3ccccc3)c(C)c2)cc1[N+](=O)[O-]	.	.	.	.	-5	.
O=C(NN=C1CCCC1)c1n[nH]c2c1CCCC2	-1	-10	29	1	.	0
CS(=O)(=O)c1ccc2nc(NC(=O)Nc3cccc(Cl)c3)sc2c1	83*	-8	13	-7	.	6
CC(C)NS(=O)(=O)c1ccc(CCC(=O)NCc2ccncc2)cc1	2	-1	-21	1	-11	9.5*
O=C(N/N=C\c1ccc(Cl)cc1Cl)c1sccc1-n1cccc1	89*	-6	-13	-3	13	0
Cc1ccc(N2C(=O)N(c3ccc(C)cc3)C3CS(=O)(=O)CC32)cc1 (stereo not drawn)	1	3	-15	0	23	0
Cc1cc(C(=O)O)ccc1N/C=C1\CCCC(C)C1=O (stereo not drawn)	1	0	16	2	.	-2
CCC1CCCCN1C(=O)c1ccc(OC2CCN(C(=O)C3CC3)CC2)cc1 (stereo not drawn)	0	-1	57*	0	13	2
CCOc1ccc(N2C(=O)CC(N3CCN(c4ccccc4F)CC3)C2=O)cc1 (stereo not drawn)	2	-9	-4	0	-18	14*
CC(C)Cn1c(N)c(C(=O)COC(=O)c2cnc(Cl)c(Cl)c2)c(=O)n(C)c1=O	0	-3	63*	0	.	3
COc1ccccc1NC(C#N)c1ccccc1OCc1ccccc1 (stereo not drawn)	1	4	10	-2	-1	11*
CC(C)(CO)CNC(=O)c1ccc(OC2CCN(C(=O)C3CC3)CC2)cc1	2	-1	-10	1	.	-3
CS(=O)(=O)c1ccc2nc(NC(=O)Nc3ccc(Cl)c(Cl)c3)sc2c1	7	-7	-12	2	3	2
CCOC(=O)c1ccc(NC(=O)Nc2ccc(F)cc2)cc1	0	-10	-4	5	.	10*
CC(C)N=c1scc(-c2ccco2)n1/N=C/c1ccc(O)c(O)c1	32	-10	-29	-17	-20	3
COCCN=c1scc(-c2ccco2)n1/N=C/c1ccc(O)c(O)c1O	-1	24*	-35	-5	-23	1
CCOC(=O)c1cccc(NS(=O)(=O)c2cnc[nH]2)c1	0	1	9	1	10	-2
CCC(C(=O)OCC(=O)Nc1ccc(SC(F)F)cc1)c1ccccc1 (stereo not drawn)	0	-23	51*	-10	4	3
O=C(CN1C2CCC1CC(NC(=O)Nc1ccccc1)C2)NCc1ccco1 (stereo not drawn)	-1	-9	-21	0	.	10*
Cc1oc(-c2ccccc2F)nc1CS(=O)(=O)CC(=O)NCc1ccco1	1	-6	-6	1	.	9.2*
